Experimental data from ChEMBL document CHEMBL4396949, “Anti-cancer potential of novel glycosylated 1,4-substituted triazolylchalcone derivatives” (Bioorg Med Chem Lett, 2019).

Columns and labels:
[1] = Antiproliferative activity against human WI38 cells incubated for 24 hrs by MTT assay; format: cell-based, WI-38; conditions: read-out: LD50
In short: (§1)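 Cells exposed to compounds at […]; viability read by MTT assay. LD50 derived from concentration-response. MDA-MB-468: triple-negative (ER-, PR-, HER2-) breast cancer. MCF-7: ER+, PR+, HER2- breast cancer. WI-38: non-cancerous lung fibroblasts. Selectivity index taken as WI-38 LD50 divided by cancer-cell LD50.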

[2] = Selectivity index, ratio of LD50 for human WI38 cells to LD50 for human MCF7 cells; format: toxicity; conditions: WI38 cells and MCF7 cells, read-out: Selectivity Index
In short: (§2)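 MTT cytotoxicity after exposure to […] in MDA-MB-468, MCF-7 and WI-38 fibroblasts; LD50 determined per line; selectivity index calculated as WI-38 LD50 divided by cancer-cell LD50.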

[3] = Selectivity index, ratio of LD50 for human WI38 cells to LD50 for human MDA-MB-468 cells; format: toxicity; conditions: WI38 cells and MDA-MB-468 cells, read-out: Selectivity Index; in short: as §2
MCF7 = assay: Antiproliferative activity against human MCF7 cells incubated for 24 hrs by MTT assay; format: functional; conditions: MCF7, 24 h, read-out: LD50 (the source's name); in short: as §1
MDA-MB-468 = assay: Antiproliferative activity against human MDA-MB-468 cells incubated for 24 hrs by MTT assay; format: functional; conditions: MDA-MB-468, 24 h, read-out: LD50 (the source's name); in short: as §1

| Compound | CC50 at 24 h [1] [µM] | selectivity ratio [2] | selectivity ratio [3] | CC50 (MCF7) [µM] | CC50 (MDA-MB-468) [µM] |
| --- | --- | --- | --- | --- | --- |
| CC(=O)O[C@H]1C(=O)[C@@]2(C)[C@H]([C@H](OC(=O)c3ccccc3)[C@]3(O)C[C@H](OC(=O)[C@H](O)[C@@H](NC(=O)c4ccccc4)c4ccccc4)C(C)=C1C3(C)C)[C@]1(OC(C)=O)CO[C@@H]1C[C@@H]2O [PACLITAXEL] | 35 | 1.2 | 1.29 | 29 | 27 |
| COc1ccc(/C=C/C(=O)c2ccc(OCc3cn([C@@H]4O[C@H](CO)[C@@H](O)[C@H](O)[C@H]4O)nn3)cc2)cc1OC | 95 | 0.83 | 1.08 | 115 | 88 |
| COc1cc(/C=C/C(=O)c2ccc(OCc3cn([C@@H]4O[C@H](CO)[C@@H](O)[C@H](O)[C@H]4O)nn3)cc2)cc(OC)c1OC | 54 | 0.64 | 1.06 | 84 | 51 |
| COc1ccc(/C=C/C(=O)c2ccc(OCc3cn([C@@H]4O[C@H](CO)[C@@H](O)[C@H](O)[C@H]4O)nn3)cc2)cc1OCc1ccccc1 | 105 | 1.25 | 1.64 | 84 | 64 |
| COc1cc(/C=C/C(=O)c2ccc(C#N)cc2)ccc1OCc1cn([C@@H]2O[C@H](CO)[C@@H](O)[C@H](O)[C@H]2O)nn1 | 88 | 1.13 | 1.07 | 78 | 82 |
| O=C(/C=C/c1ccc(Cl)c(Cl)c1)c1ccc(OCc2cn([C@@H]3O[C@H](CO)[C@@H](O)[C@H](O)[C@H]3O)nn2)cc1 | 55 | 0.85 | 0.93 | 65 | 59 |
| COc1cc([C@@H]2c3cc4c(cc3[C@@H](O[C@@H]3O[C@@H]5CO[C@@H](C)O[C@H]5[C@H](O)[C@H]3O)[C@H]3COC(=O)[C@H]23)OCO4)cc(OC)c1O [ETOPOSIDE] | 36 | 0.95 | 1.06 | 38 | 34 |
| COc1cc(/C=C/C(=O)c2cc(OC)c(OC)c(OC)c2)ccc1OCc1cn([C@@H]2O[C@H](CO)[C@@H](O)[C@H](O)[C@H]2O)nn1 | 67 | 0.77 | 0.92 | 87 | 73 |
| O=C(/C=C/c1ccccc1Cl)c1ccc(OCc2cn([C@@H]3O[C@H](CO)[C@@H](O)[C@H](O)[C@H]3O)nn2)cc1 | 68 | 0.94 | 1.06 | 72 | 64 |
| COc1cc(/C=C/C(=O)c2ccc([N+](=O)[O-])cc2)ccc1OCc1cn([C@@H]2O[C@H](CO)[C@@H](O)[C@H](O)[C@H]2O)nn1 | 75 | 0.99 | 1.02 | 76 | 68 |
| CCOc1ccc(/C=C/C(=O)c2ccc(OCc3cn([C@@H]4O[C@H](CO)[C@@H](O)[C@H](O)[C@H]4O)nn3)cc2)cc1 | 78 | 1.15 | 1.05 | 68 | 74 |
| COc1ccccc1/C=C/C(=O)c1ccc(OCc2cn([C@@H]3O[C@H](CO)[C@@H](O)[C@H](O)[C@H]3O)nn2)cc1 | 103 | 1.06 | 1.3 | 97 | 79 |
| COc1ccc(C(=O)/C=C/c2ccc(OCc3cn([C@@H]4O[C@H](CO)[C@@H](O)[C@H](O)[C@H]4O)nn3)c(OC)c2)cc1OC | 96 | 1.45 | 1.43 | 66 | 67 |
| COc1cc(/C=C/C(=O)c2ccccc2)ccc1OCc1cn([C@@H]2O[C@H](CO)[C@@H](O)[C@H](O)[C@H]2O)nn1 | 98 | 0.8 | 1.1 | 123 | 89 |
| O=C(/C=C/c1cc(Cl)cc(Cl)c1)c1ccc(OCc2cn([C@@H]3O[C@H](CO)[C@@H](O)[C@H](O)[C@H]3O)nn2)cc1 | 64 | 0.86 | 1.03 | 74 | 62 |
| O=C(/C=C/c1cccc([N+](=O)[O-])c1)c1ccc(OCc2cn([C@@H]3O[C@H](CO)[C@@H](O)[C@H](O)[C@H]3O)nn2)cc1 | 69 | 1.17 | 1.07 | 59 | 64 |
| O=C(/C=C/c1ccc(OCc2ccccc2)cc1)c1ccc(OCc2cn([C@@H]3O[C@H](CO)[C@@H](O)[C@H](O)[C@H]3O)nn2)cc1 | 68 | 0.86 | 1.19 | 79 | 57 |
| COc1cc(/C=C/C(=O)c2ccc(OCc3cn([C@@H]4O[C@H](CO)[C@@H](O)[C@H](O)[C@H]4O)nn3)cc2)cc(OC)c1 | 52 | 0.72 | 1.56 | 72 | 33 |
| O=C(/C=C/c1ccc([N+](=O)[O-])cc1)c1ccc(OCc2cn([C@@H]3O[C@H](CO)[C@@H](O)[C@H](O)[C@H]3O)nn2)cc1 | 64 | 1.19 | 1.49 | 54 | 43 |
| COc1ccc(/C=C/C(=O)c2ccc(OCc3cn([C@@H]4O[C@H](CO)[C@@H](O)[C@H](O)[C@H]4O)nn3)cc2)cc1 | 72 | 1.36 | 1.84 | 53 | 39 |
| COc1cccc(/C=C/C(=O)c2ccc(OCc3cn([C@@H]4O[C@H](CO)[C@@H](O)[C@H](O)[C@H]4O)nn3)cc2)c1 | 73 | 1.16 | 0.94 | 63 | 77 |
| COc1cc(/C=C/C(=O)c2ccc(Br)cc2)ccc1OCc1cn([C@@H]2O[C@H](CO)[C@@H](O)[C@H](O)[C@H]2O)nn1 | 89 | 0.9 | 1.37 | 99 | 65 |
